Converted amounts (≈) assume the structure as drawn.
Experiments:
[1] = test system: Trichoderma viride; test: Antifungal activity against Trichoderma viride IAM 5061 after 72 hrs by serial dilution technique; format: functional; settings: IAM 5061, 72 h
Outline: (§1)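 Serial dilution in malt broth; compounds from 1 mg/ml stocks in 5% DMSO; 72 h at 28 °C. MIC is the lowest concentration with no visible growth under a binocular microscope. Run in duplicate, repeated three times.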

[2] = test system: Aspergillus niger; test: Fungicidal activity against Aspergillus niger ATCC 6275 after 72 hrs by serial subcultivation method; format: functional; settings: ATCC 6275, 72 h
[3] = test system: Pseudomonas aeruginosa; test: Bactericidal activity against Pseudomonas aeruginosa ATCC 27853 after 72 hrs by serial subcultivation method; format: functional; settings: ATCC 27853, 72 h
[4] = test system: Aspergillus niger; test: Antifungal activity against Aspergillus niger ATCC 6275 after 72 hrs by serial dilution technique; format: functional; settings: ATCC 6275, 72 h; outline: as §1
[5] = test system: Bacillus cereus; test: Antibacterial activity against Bacillus cereus clinical isolate after 24 hr by microdilution test; format: functional
Outline: (§2)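 Broth microdilution in LB medium, about 1.0×10^4 cfu per well; compounds from 1 mg/ml stocks in 5% DMSO. Incubated 24 h. MIC is the lowest concentration with no visible growth under a binocular microscope. Run in duplicate, repeated three times.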

[6] = test system: Staphylococcus aureus; test: Antibacterial activity against Staphylococcus aureus ATCC 6538 after 24 hr by microdilution test; format: functional; settings: ATCC 6538, 24 h; outline: as §2
[7] = test system: Trichoderma viride; test: Fungicidal activity against Trichoderma viride IAM 5061 after 72 hrs by serial subcultivation method; format: functional; settings: IAM 5061, 72 h
[8] = test system: Escherichia coli; test: Antibacterial activity against Escherichia coli ATCC 35210 after 24 hr by microdilution test; format: functional; settings: ATCC 35210, 24 h; outline: as §2
[9] = test system: Penicillium ochrochloron; test: Antifungal activity against Penicillium ochrochloron ATCC 9112 after 72 hrs by serial dilution technique; format: functional; settings: ATCC 9112, 72 h; outline: as §1
[10] = test system: Aspergillus fumigatus; test: Antifungal activity against Aspergillus fumigatus after 72 hrs by serial dilution technique; format: functional; outline: as §1
[11] = test system: Pseudomonas aeruginosa; test: Antibacterial activity against Pseudomonas aeruginosa ATCC 27853 after 24 hr by microdilution test; format: functional; settings: ATCC 27853, 24 h; outline: as §2
[12] = test system: Bacillus cereus; test: Bactericidal activity against Bacillus cereus clinical isolate after 72 hrs by serial subcultivation method; format: functional
[13] = test system: Aspergillus flavus; test: Fungicidal activity against Aspergillus flavus ATCC 9643 after 72 hrs by serial subcultivation method; format: functional; settings: ATCC 9643, 72 h
[14] = test system: Penicillium ochrochloron; test: Fungicidal activity against Penicillium ochrochloron ATCC 9112 after 72 hrs by serial subcultivation method; format: functional; settings: ATCC 9112, 72 h
[15] = test system: Talaromyces funiculosus; test: Antifungal activity against Penicillium funiculosum ATCC 36839 after 72 hrs by serial dilution technique; format: functional; settings: ATCC 36839, 72 h; outline: as §1
[16] = test system: Mus musculus; test: Antiinflammatory activity in AKR mouse assessed as inhibition of carrageenan-induced paw edema at 0.01 mmol/kg, ip measured after 3.5 hrs of carrageenan-challenge; format: functional
Outline: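 AKR mice of both sexes (pregnant females excluded), 6-10 per group, fasted during the experiment. Edema induced by intradermal 0.05 mL of 2% carrageenin into the right hind paw. Compound given at 0.01 mmol/kg ip, suspended in water with Tween-80, at the same time as carrageenin.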

[17] = test system: Listeria monocytogenes; test: Bactericidal activity against Listeria monocytogenes NCTC 7973 after 72 hrs by serial subcultivation method; format: functional; settings: NCTC 7973, 72 h
[18] = test system: Micrococcus flavus; test: Bactericidal activity against Micrococcus flavus ATCC 10240 after 72 hrs by serial subcultivation method; format: functional; settings: ATCC 10240, 72 h
[19] = target: T1, Prostaglandin G/H synthase 1 (Ovis aries) (UniProt P05979); test: Inhibition of ovine COX1 assessed as inhibition of PGF2a production by enzyme immunoassay; design: concentration or dose not given beside the values; settings: concentration not given here
T1 sequence (whole entry): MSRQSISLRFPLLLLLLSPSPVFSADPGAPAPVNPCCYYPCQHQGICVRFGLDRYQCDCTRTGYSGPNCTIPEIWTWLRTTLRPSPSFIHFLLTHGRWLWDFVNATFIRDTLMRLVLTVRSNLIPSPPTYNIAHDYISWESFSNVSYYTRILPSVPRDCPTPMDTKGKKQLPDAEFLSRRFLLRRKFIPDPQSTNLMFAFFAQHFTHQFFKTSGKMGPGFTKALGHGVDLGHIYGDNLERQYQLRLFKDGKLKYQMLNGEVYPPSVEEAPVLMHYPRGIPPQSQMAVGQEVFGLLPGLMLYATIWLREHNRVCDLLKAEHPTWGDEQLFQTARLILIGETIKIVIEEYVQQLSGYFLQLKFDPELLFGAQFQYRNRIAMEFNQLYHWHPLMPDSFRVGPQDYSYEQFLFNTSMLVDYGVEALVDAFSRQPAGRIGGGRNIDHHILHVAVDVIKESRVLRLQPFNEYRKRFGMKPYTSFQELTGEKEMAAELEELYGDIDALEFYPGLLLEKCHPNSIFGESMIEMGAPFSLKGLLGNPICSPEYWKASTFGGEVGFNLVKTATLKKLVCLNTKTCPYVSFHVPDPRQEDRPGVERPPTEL
Outline: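 Ovine COX-1 from a commercial screening kit, tested with 0.1 µM arachidonic acid, which is below the saturating level. COX-derived PGH2 is reduced by SnCl2 to PGF2a, quantified by enzyme immunoassay with a broad prostaglandin antibody. At least triplicate.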

[20] = test system: Staphylococcus aureus; test: Bactericidal activity against Staphylococcus aureus ATCC 6538 after 72 hrs by serial subcultivation method; format: functional; settings: ATCC 6538, 72 h
[21] = test system: Glycine max; test: (§3) Inhibition of soybean lipoxygenase assessed as inhibition of sodium linolate conversion to 13-hydroperoxylinoleic acid after 4 mins by spectrophotometry
[22] = as §3; design: species or system Glycine max; settings: read-out: IC50
[23] = test system: Aspergillus fumigatus; test: Fungicidal activity against Aspergillus fumigatus after 72 hrs by serial subcultivation method; format: functional
[24] = test system: Mus musculus; test: Acute toxicity in AKR mouse up to 0.5 mmol/kg, ip; format: organism-based; settings: in vivo
[25] = test system: Listeria monocytogenes; test: Antibacterial activity against Listeria monocytogenes NCTC 7973 after 24 hr by microdilution test; format: functional; settings: NCTC 7973, 24 h; outline: as §2
[26] = test system: Micrococcus flavus; test: Antibacterial activity against Micrococcus flavus ATCC 10240 after 24 hr by microdilution test; format: functional; settings: ATCC 10240, 24 h; outline: as §2
[27] = test system: Escherichia coli; test: Bactericidal activity against Escherichia coli ATCC 35210 after 72 hrs by serial subcultivation method; format: functional; settings: ATCC 35210, 72 h
[28] = test system: Talaromyces funiculosus; test: Fungicidal activity against Penicillium funiculosum ATCC 36839 after 72 hrs by serial subcultivation method; format: functional; settings: ATCC 36839, 72 h
[29] = test system: Aspergillus flavus; test: Antifungal activity against Aspergillus flavus ATCC 9643 after 72 hrs by serial dilution technique; format: functional; settings: ATCC 9643, 72 h; outline: as §1

Row | SMILES | MIC [1] | MFC [2] | MBC [3] | MIC [4] | MIC [5] | MIC [6] | MFC [7] | MIC [8] | MIC [9] | MIC [10] | MIC [11] | MBC [12] | MFC [13] | MFC [14] | MIC [15] | inhibition in vivo at 10 µmol/kg [16] | MBC [17] | MBC [18] | inhibition [19] | MBC [20] | also measured
1 | O=C1N/C(=N\c2nccs2)S/C1=C\c1ccc(F)cc1 | 32.7 µM (≈ 9.99 µg/mL) | 65.4 µM (≈ 20 µg/mL) | 65.4 µM (≈ 20 µg/mL) | 32.7 µM (≈ 9.99 µg/mL) | 24.6 µM (≈ 7.51 µg/mL) | 32.7 µM (≈ 9.99 µg/mL) | 65.4 µM (≈ 20 µg/mL) | 32.7 µM (≈ 9.99 µg/mL) | 32.7 µM (≈ 9.99 µg/mL) | 49.1 µM (≈ 15 µg/mL) | 32.7 µM (≈ 9.99 µg/mL) | 32.7 µM (≈ 9.99 µg/mL) | 81.9 µM (≈ 25 µg/mL) | 65.4 µM (≈ 20 µg/mL) | 32.7 µM (≈ 9.99 µg/mL) | 65.6% | 98.2 µM (≈ 30 µg/mL) | 81.9 µM (≈ 25 µg/mL) | 44% | 65.4 µM (≈ 20 µg/mL) | inhibition [21]: 35%; IC50 [22]: > 150 µM; MFC [23]: 65.4 µM (≈ 20 µg/mL); Activity [24]: Non-toxic; MIC [25]: 81.9 µM (≈ 25 µg/mL); MIC [26]: 65.4 µM (≈ 20 µg/mL); MBC [27]: 65.4 µM (≈ 20 µg/mL); MFC [28]: 65.4 µM (≈ 20 µg/mL); MIC [29]: 65.4 µM (≈ 20 µg/mL)
2 | O=C1N/C(=N\c2nccs2)S/C1=C\c1cccc(F)c1 | 32.7 µM (≈ 9.99 µg/mL) | 65.4 µM (≈ 20 µg/mL) | 32.7 µM (≈ 9.99 µg/mL) | 32.7 µM (≈ 9.99 µg/mL) | 24.6 µM (≈ 7.51 µg/mL) | 32.7 µM (≈ 9.99 µg/mL) | 65.4 µM (≈ 20 µg/mL) | 32.7 µM (≈ 9.99 µg/mL) | 32.7 µM (≈ 9.99 µg/mL) | 32.7 µM (≈ 9.99 µg/mL) | 24.6 µM (≈ 7.51 µg/mL) | 32.7 µM (≈ 9.99 µg/mL) | 65.4 µM (≈ 20 µg/mL) | 65.4 µM (≈ 20 µg/mL) | 32.7 µM (≈ 9.99 µg/mL) | 56.6% | 98.2 µM (≈ 30 µg/mL) | 81.9 µM (≈ 25 µg/mL) | 42% | 65.4 µM (≈ 20 µg/mL) | inhibition [21]: 72%; IC50 [22]: 90 µM; MFC [23]: 49.1 µM (≈ 15 µg/mL); Activity [24]: Non-toxic; MIC [25]: 81.9 µM (≈ 25 µg/mL); MIC [26]: 65.4 µM (≈ 20 µg/mL); MBC [27]: 65.4 µM (≈ 20 µg/mL); MFC [28]: 65.4 µM (≈ 20 µg/mL); MIC [29]: 32.7 µM (≈ 9.99 µg/mL)
3 | CN(C)c1ccc(/C=C2\S/C(=N/c3nccs3)NC2=O)cc1 | 7.6 µM (≈ 2.51 µg/mL) | 15.2 µM (≈ 5.02 µg/mL) | 60.6 µM (≈ 20 µg/mL) | 15.2 µM (≈ 5.02 µg/mL) | 7.6 µM (≈ 2.51 µg/mL) | 30.3 µM (≈ 10 µg/mL) | 15.2 µM (≈ 5.02 µg/mL) | 7.6 µM (≈ 2.51 µg/mL) | 7.6 µM (≈ 2.51 µg/mL) | 15.2 µM (≈ 5.02 µg/mL) | 30.3 µM (≈ 10 µg/mL) | 15.2 µM (≈ 5.02 µg/mL) | 15.2 µM (≈ 5.02 µg/mL) | 15.2 µM (≈ 5.02 µg/mL) | 7.6 µM (≈ 2.51 µg/mL) | 67.3% | 60.6 µM (≈ 20 µg/mL) | 15.2 µM (≈ 5.02 µg/mL) | 50% | 60.6 µM (≈ 20 µg/mL) | IC50 [22]: 95 µM; MFC [23]: 15.2 µM (≈ 5.02 µg/mL); Activity [24]: Non-toxic; MIC [25]: 30.3 µM (≈ 10 µg/mL); MIC [26]: 7.6 µM (≈ 2.51 µg/mL); MBC [27]: 15.2 µM (≈ 5.02 µg/mL); MFC [28]: 15.2 µM (≈ 5.02 µg/mL); MIC [29]: 15.2 µM (≈ 5.02 µg/mL)
4 | COc1ccccc1/C=C1\S/C(=N/c2nccs2)NC1=O | 15.8 µM (≈ 5.01 µg/mL) | 31.5 µM (≈ 10 µg/mL) | 63 µM (≈ 20 µg/mL) | 15.8 µM (≈ 5.01 µg/mL) | 31.5 µM (≈ 10 µg/mL) | 31.5 µM (≈ 10 µg/mL) | 31.5 µM (≈ 10 µg/mL) | 31.5 µM (≈ 10 µg/mL) | 15.8 µM (≈ 5.01 µg/mL) | 15.8 µM (≈ 5.01 µg/mL) | 31.5 µM (≈ 10 µg/mL) | 31.5 µM (≈ 10 µg/mL) | 31.5 µM (≈ 10 µg/mL) | 31.5 µM (≈ 10 µg/mL) | 15.8 µM (≈ 5.01 µg/mL) | 50% | 63 µM (≈ 20 µg/mL) | 31.5 µM (≈ 10 µg/mL) | 86% | 63 µM (≈ 20 µg/mL) | IC50 [22]: 63 µM; MFC [23]: 31.5 µM (≈ 10 µg/mL); Activity [24]: Non-toxic; MIC [25]: 31.5 µM (≈ 10 µg/mL); MIC [26]: 31.5 µM (≈ 10 µg/mL); MBC [27]: 63 µM (≈ 20 µg/mL); MFC [28]: 31.5 µM (≈ 10 µg/mL); MIC [29]: 23.6 µM (≈ 7.49 µg/mL)

From ChEMBL document CHEMBL2311431, “Synthesis and biological evaluation of some 5-arylidene-2-(1,3-thiazol-2-ylimino)-1,3-thiazolidin-4-ones as dual anti-inflammatory/antimicrobial agents” (Bioorg Med Chem, 2013)
